Experimental data of several laboratories.
CDK8: Cyclin-dependent kinase 8 (CDK8, Homo sapiens, UniProt P49336)
CDK8 with cyclin C: Cyclin-dependent kinase 8, with cyclin C (CDK8, Homo sapiens, UniProt P49336)

NS(=O)(=O)c1cc(NC(=O)Cc2ccccc2)ccc1Oc1cccc(Cl)c1
remaining binding (CDK8; cell-free assay, competition with immobilised ligand; 1 µM): 68%

CN1CCN(C(=O)c2ccc3cc(CCNc4ccnc5ccc(C#N)cc45)ccc3c2)CC1
inhibition (CDK8; binding, competition with immobilised ligand; 2 µM): > 85%

Cn1c2c(Cl)c(Cl)ccc2c2cc(N)[nH]c(=O)c21
ΔTm (CDK8; thermal stability, DSF; 10 µM): 0.7 °C

O=C(N1CCS(=O)(=O)CC1)N1C[C@H](c2ccc(OC(F)(F)F)cc2)C[C@H](c2nc(C3CC3)no2)C1
remaining binding (CDK8; cell-free assay, competition with immobilised ligand; 1 µM): 100%

COc1ccnn2ncc(-c3ccnc(N(C)C)n3)c12
remaining binding (CDK8; binding; 1 µM): 100%

Nc1ncnc2occ(-c3ccc(NC(=O)Nc4cc(C(F)(F)F)ccc4F)cc3)c12
remaining signal (CDK8; cell-free assay, inhibitor; 20 µM): 2%

CC(C)(C)c1nc2c(s1)c1nc(N)ncc1c1ccc(NS(=O)(=O)c3c(F)cccc3F)c(F)c12
remaining activity (CDK8 with cyclin C; enzyme activity, inhibitor, radiometric; 1 µM): 100%

Cn1c2c(c3ccc(Cl)c(Cl)c31)C(C#N)C1(CCNCC1)NC2=O (racemic)
ΔTm (CDK8; thermal stability, DSF; 10 µM): 2.2 °C

CCC(=O)N[C@H]1CC[C@@H](C(=O)N(C)c2ccc(-c3nc4ccccc4o3)cc2)C1
remaining binding (CDK8; cell-free assay, competition with immobilised ligand; 1 µM): 100%

O=C(Nc1cnn(-c2csc(C(=O)NC3COC3)c2)c1)Nc1c(F)cccc1Cl
remaining activity (CDK8 with cyclin C; enzyme activity, inhibitor; 5 µM): 99%

CN1CCC2(CC1)NC(=O)c1c(c3ccc(Cl)c(Cl)c3n1C)C2C#N (racemic)
ΔTm (CDK8; thermal stability, DSF; 10 µM): 1.8 °C

O=C(O)[C@H]1[C@H](Cn2nnc3ccccc3c2=O)CC[C@@H]1C(=O)c1ccc(OCCC2CCOCC2)cc1
remaining binding (CDK8; cell-free assay, competition with immobilised ligand; 1 µM): 100%

CCOc1cc(-c2nncn2C)ccc1Nc1ncc2cc(C)nc(NCC(C)(C)C)c2n1
inhibition (CDK8 with cyclin C; cell-free assay, TR-FRET; 1 µM): ≤ 15%

CC1(C)NC(=O)c2[nH]c3c(Cl)c(Cl)ccc3c2C1C#N (centres unmarked)
ΔTm (CDK8; thermal stability, DSF; 10 µM): 0.5 °C
